Measured values published in ChEMBL document CHEMBL3091335, “Design and synthesis of potent and selective P2X₃ receptor antagonists derived from PPADS as potential pain modulators” (Eur J Med Chem, 2013).
Active and inactive are the calls of the source. No cut-off for these calls is given here.

Key:
[1] = biological target: T1, P2X purinoceptor 3 (Homo sapiens, UniProt P56373); assay: Antagonist activity at recombinant human P2X3 receptor expressed in Xenopus oocytes assessed as inhibition of ATP-induced ion current preincubated for 20 mins followed by ATP addition by two-electrode voltage clamp assay; format: cell-based
T1 sequence (P56373 whole entry): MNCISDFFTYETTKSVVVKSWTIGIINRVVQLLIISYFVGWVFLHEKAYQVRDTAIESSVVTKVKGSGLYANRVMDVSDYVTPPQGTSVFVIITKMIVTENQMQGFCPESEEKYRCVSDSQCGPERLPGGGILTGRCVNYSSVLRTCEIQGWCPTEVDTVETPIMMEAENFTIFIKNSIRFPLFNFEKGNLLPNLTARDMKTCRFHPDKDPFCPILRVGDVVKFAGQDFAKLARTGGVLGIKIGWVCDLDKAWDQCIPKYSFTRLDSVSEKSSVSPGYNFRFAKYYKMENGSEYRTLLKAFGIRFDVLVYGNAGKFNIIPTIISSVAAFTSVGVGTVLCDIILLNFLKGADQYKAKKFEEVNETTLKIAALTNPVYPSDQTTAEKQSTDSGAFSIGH
In short: (§1)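 Defolliculated Xenopus oocytes were injected with mP2X1 or hP2X3 cRNA (40 nL), held 24 h at 18 °C in Barth's solution, then stored at 4 °C for up to 12 days. Two-electrode voltage clamp was run at Vh −70 mV in HEPES/BaCl2 buffer at pH 7.5. ATP was superfused for 60–120 s with 20 min washout. Currents were normalized to the ATP response, giving % inhibition or IC50 from inhibition curves; mean ± SEM, n≥3.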

[2] = biological target: T2, P2X purinoceptor 1 (Mus musculus) (UniProt P51576); assay: Antagonist activity at recombinant mouse P2X1 receptor expressed in Xenopus oocytes assessed as inhibition of ATP-induced ion current at 10 uM preincubated for 20 mins followed by ATP addition by two-electrode voltage clamp assay relative to control; format: cell-based; in short: as §1
T2 sequence (whole entry): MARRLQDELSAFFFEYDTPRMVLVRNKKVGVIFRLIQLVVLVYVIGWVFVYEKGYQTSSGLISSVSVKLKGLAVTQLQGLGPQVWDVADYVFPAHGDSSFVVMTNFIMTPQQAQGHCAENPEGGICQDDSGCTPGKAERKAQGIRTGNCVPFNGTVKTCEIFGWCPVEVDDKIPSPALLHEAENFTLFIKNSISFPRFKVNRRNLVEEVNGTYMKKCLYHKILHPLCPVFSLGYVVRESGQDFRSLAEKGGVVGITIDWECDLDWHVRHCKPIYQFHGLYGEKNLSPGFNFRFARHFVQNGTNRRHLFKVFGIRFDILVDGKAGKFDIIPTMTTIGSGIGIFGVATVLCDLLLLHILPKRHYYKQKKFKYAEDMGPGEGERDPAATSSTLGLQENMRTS

[3] = biological target: T3, P2X purinoceptor 7 (Homo sapiens) (UniProt Q99572); assay: Antagonist activity at human P2X7 receptor expressed in HEK293 cells assessed as inhibition of BzATP-induced accumulation of ethidium+ at 10 uM after 120 mins by fluorescence assay relative to control; format: cell-based
T3 sequence (whole entry): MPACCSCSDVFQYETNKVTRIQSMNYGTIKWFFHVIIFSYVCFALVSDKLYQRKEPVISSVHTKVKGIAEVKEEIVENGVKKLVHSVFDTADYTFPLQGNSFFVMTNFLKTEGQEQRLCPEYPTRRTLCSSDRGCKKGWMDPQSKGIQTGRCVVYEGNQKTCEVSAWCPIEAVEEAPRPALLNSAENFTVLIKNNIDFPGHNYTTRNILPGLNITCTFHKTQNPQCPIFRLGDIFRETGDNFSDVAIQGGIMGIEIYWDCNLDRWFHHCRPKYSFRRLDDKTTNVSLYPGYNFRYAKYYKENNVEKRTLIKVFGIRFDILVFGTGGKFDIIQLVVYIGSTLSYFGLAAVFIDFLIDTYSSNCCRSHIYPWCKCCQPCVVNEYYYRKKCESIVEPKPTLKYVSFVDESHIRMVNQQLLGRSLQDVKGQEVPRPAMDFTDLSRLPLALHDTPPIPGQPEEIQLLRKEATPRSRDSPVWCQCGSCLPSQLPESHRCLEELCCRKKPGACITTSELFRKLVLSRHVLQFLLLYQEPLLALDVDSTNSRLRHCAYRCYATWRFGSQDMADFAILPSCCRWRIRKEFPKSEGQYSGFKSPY
In short: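 HEK293 cells expressing hP2X7 were grown in DMEM with 10% FBS at 37 °C under 5% CO2, harvested with trypsin/EDTA and resuspended at 2.5 × 10⁶ cells/mL in KCl/glucose/EDTA/HEPES buffer (pH 7.4) with ethidium bromide. Cells were plated at 2 × 10⁵ cells/well with BzATP and incubated at 37 °C for 120 min. Fluorescence was read at ex 530/em 590 nm; mean ± SEM, n≥3.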

[4] = biological target: T4, P2X purinoceptor 3 (Homo sapiens) (UniProt P56373); assay: Antagonist activity at recombinant human P2X3 receptor expressed in Xenopus oocytes assessed as inhibition of ATP-induced ion current at 100 nM preincubated for 15 mins followed by ATP addition by two-electrode voltage clamp assay relative to control; format: cell-based
T4 sequence (whole entry): T1 sequence (P56373 whole entry)

[5] = biological target: T4, P2X purinoceptor 3 (Homo sapiens); assay: Antagonist activity at recombinant human P2X3 receptor expressed in Xenopus oocytes assessed as inhibition of ATP-induced ion current at 1 uM preincubated for 15 mins followed by ATP addition by two-electrode voltage clamp assay relative to control; format: cell-based
[6] = Antinociceptive activity in rat spinal dorsal horn assessed as inhibition of electrically-stimulated long term potentiation at 20 uM by Di-4-ANEPPS dye-based assay relative to control; format: functional; details: Dorsal horn of spinal cord
In short: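 Ex vivo rat spinal cord slices (0.5 mm) loaded with voltage-sensitive dye Di-4-ANEPPS; optical signal in dorsal horn monitored before and after LTP induction by 2 Hz electrical stimulation (0.5 msec pulse) for 2 min. Expressed as % inhibition of LTP with compound treatment; means ± SD of 4 samples; pregabalin positive control.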

[7] = biological target: T5, P2X2/P2X3 receptor (Rattus norvegicus) (UniProt P49653+P49654); assay: Antagonist activity at recombinant rat P2X2/3 receptor expressed in Xenopus oocytes assessed as inhibition of ATP-induced ion current at 100 nM preincubated for 15 mins followed by ATP addition by two-electrode voltage clamp assay relative to control; format: cell-based
[8] = biological target: T5, P2X2/P2X3 receptor (Rattus norvegicus); assay: Antagonist activity at recombinant rat P2X2/3 receptor expressed in Xenopus oocytes assessed as inhibition of ATP-induced ion current at 1 uM preincubated for 15 mins followed by ATP addition by two-electrode voltage clamp assay relative to control; format: cell-based
[9] = biological target: T4, P2X purinoceptor 3 (Homo sapiens); assay: Antagonist activity at recombinant human P2X3 receptor expressed in Xenopus oocytes assessed as inhibition of ATP-induced ion current at 10 uM preincubated for 20 mins followed by ATP addition by two-electrode voltage clamp assay relative to control; format: cell-based; in short: as §1
[10] = biological target: T6, P2X purinoceptor 1 (Mus musculus, UniProt P51576); assay: Antagonist activity at recombinant mouse P2X1 receptor expressed in Xenopus oocytes assessed as inhibition of ATP-induced ion current preincubated for 20 mins followed by ATP addition by two-electrode voltage clamp assay; format: cell-based; in short: as §1
T6 sequence (P51576 whole entry): T2 sequence (whole entry)

[11] = biological target: T6, P2X purinoceptor 1; assay: Antagonist activity at mouse P2X1 receptor

For `Cc1nc(Cc2cccc(Oc3ccccc3)c2)c(CCC(=O)O)c(C(=O)O)c1O`, the IC50 [1] was 638 nM, the inhibition [2] was 31.7% and the inhibition [3] was “inactive”.
`Cc1nc(Cc2cccc(Oc3ccccc3)c2)c(/C=C/C(=O)O)c(C=O)c1O` showed an IC50 [1] of 60 nM, an inhibition [4] of 59.7% and an inhibition [5] of 77.4%. It also gave an inhibition at 20 µM [6] of 65%, an inhibition [2] of 18.3% and an inhibition [7] of 49.2%. The inhibition [8] was 70.8% and the inhibition [3] was 15.1%.
With `Cc1nc(Cc2cccc(Oc3ccccc3)c2)c(/C=C/C(=O)O)c(C(=O)O)c1O` the IC50 [1] was 377 nM, the inhibition [2] was 33.7% and the inhibition [3] was “inactive”.
For `Cc1cc(C(=O)O)c(C(=O)O)c(NC(=O)c2ccccc2)n1`, the inhibition [9] was “inactive” and the inhibition [3] was “inactive”.
In the case of `COc1ccccc1CCc1nc(C)c(O)c(C(C)=O)c1C(=O)O`, the inhibition [2] is reported as 11.4%, the inhibition [9] is reported as 6.3% and the inhibition [3] is reported as “inactive”.
For `COc1ccccc1CCc1nc(C)c(O)c(C(=O)O)c1C(=O)O`, the inhibition [2] was 49.8%, the inhibition [9] was 34.5% and the inhibition [3] was “inactive”.
For `Cc1nc(/C=C/c2ccccc2)c(C(=O)O)c(C(=O)O)c1O`, the IC50 [10] was 768 nM, the IC50 [1] was 920 nM and the inhibition [3] was “inactive”.
For `Cc1nc(Cc2ccccc2)c(C(=O)O)c(C(=O)O)c1O`, the inhibition [2] was 54.2%, the inhibition [9] was 31.4% and the inhibition [3] was “inactive”.
With `COc1ccc(CCc2nc(C)c(O)c(C(C)=O)c2C(=O)O)cc1` the inhibition [2] was 52%, the inhibition [9] was 42.2% and the inhibition [3] was “inactive”.
With `CC(=O)c1c(O)c(C)nc(Cc2ccccc2)c1C(=O)O` the inhibition [2] was 44.2%, the inhibition [9] was 18.3% and the inhibition [3] was “inactive”.
In the case of `Cc1nc(Cc2cccc3ccccc23)c2c(c1O)C(O)OC2=O` (configuration not stated), the IC50 [1] is reported as 856 nM and the inhibition [3] is reported as 14.8%.
For `CC(C)C[C@H](CN)CC(=O)O` [PREGABALIN], the inhibition at 20 µM [6] was 31%.
In the case of `COc1cccc(CCc2nc(C)c(O)c(C(=O)O)c2C(=O)O)c1`, the inhibition [2] is reported as 52.4%, the inhibition [9] is reported as 45.5% and the inhibition [3] is reported as “inactive”.
For `Cc1nc(CC(c2ccccc2)c2ccccc2)c(C(=O)O)c(C(=O)O)c1O`, the IC50 [1] was 824 nM, the inhibition [2] was 42% and the inhibition [3] was “inactive”.
In the case of `Cc1nc(NC(=O)c2ccccc2)c(C(=O)O)c(C(=O)O)c1O`, the IC50 [1] is reported as 723 nM and the inhibition [3] is reported as “inactive”.
In the case of `Cc1nc(COCc2ccccc2)c(C(=O)O)c(C(=O)O)c1O`, the inhibition [9] is reported as 23.1% and the inhibition [3] is reported as “inactive”.
`Cc1nc(Cc2cccc(Oc3ccccc3)c2)c2c(c1O)C(O)OC2=O` (configuration not stated) gave an IC50 [1] of 652 nM, an inhibition [2] of 45% and an inhibition [3] of 27.1%.
With `CC(=O)c1c(O)c(C)nc(/C=C/c2ccccc2)c1C(=O)O` the inhibition [2] was 52.4%, the inhibition [9] was 27.4% and the inhibition [3] was “inactive”.
In the case of `Cc1nc(Cc2ccccc2Oc2ccccc2)c(C(=O)O)c(C(=O)O)c1O`, the IC50 [1] is reported as 2930 nM, the inhibition [2] is reported as 49.6% and the inhibition [3] is reported as “inactive”.
In the case of `Cc1nc(Cc2cccc3ccccc23)c(C(=O)O)c(C(=O)O)c1O`, the IC50 [1] is reported as 1250 nM, the inhibition [2] is reported as 48.7% and the inhibition [3] is reported as “inactive”.
In the case of `Cc1nc(CCc2cccc(Oc3ccccc3)c2)c(C(=O)O)c(C(=O)O)c1O`, the IC50 [1] is reported as 587 nM, the inhibition [2] is reported as 38.3% and the inhibition [3] is reported as “inactive”.
For `CC(=O)c1c(O)c(C)nc(CCc2ccccc2)c1C(=O)O`, the inhibition [2] was 47.9%, the inhibition [9] was 37.3% and the inhibition [3] was “inactive”.
With `Cc1nc(-c2cccc(Oc3ccccc3)c2)c(C(=O)O)c(C(=O)O)c1O` the IC50 [1] was 3300 nM, the inhibition [2] was 49.7% and the inhibition [3] was “inactive”.
`Cc1nc(Cc2cccc3ccccc23)c(/C=C/C(=O)O)c(C=O)c1O` showed an IC50 [1] of 145 nM, an inhibition [2] of 22% and an inhibition [3] of 48.4%.
With `COc1cccc(CCc2nc(C)c(O)c(C(C)=O)c2C(=O)O)c1` the inhibition [2] was 29.9%, the inhibition [9] was 15.8% and the inhibition [3] was “inactive”.
In the case of `Cc1nc(CCc2ccc(C(=O)O)cc2)c(C(=O)O)c(C(=O)O)c1O`, the IC50 [10] is reported as 267 nM, the IC50 [1] is reported as 458 nM and the inhibition [3] is reported as “inactive”.
`Cc1nc(Cc2cccc3ccccc23)c(CCC(=O)O)c(C=O)c1O` gave an IC50 [1] of 636 nM and an inhibition [3] of 43.4%.
`Cc1nc(Cc2cccc(Oc3ccccc3)c2)c(CCC(=O)O)c(C=O)c1O` showed an IC50 [1] of 366 nM, an inhibition [2] of 23% and an inhibition [3] of 10.2%.
Work on `Cc1nc(/N=N/c2ccc(S(=O)(=O)O)cc2S(=O)(=O)O)c(COP(=O)(O)O)c(C=O)c1O` yielded an IC50 [11] of 99 nM.
In the case of `Cc1nc(Cc2cccc(Oc3ccccc3)c2)c(C(=O)O)c(C(=O)O)c1O`, the IC50 [1] is reported as 474 nM, the inhibition [2] is reported as 41.8% and the inhibition [3] is reported as “inactive”.
With `Cc1nc(Cc2ccc(Oc3ccccc3)cc2)c(C(=O)O)c(C(=O)O)c1O` the IC50 [1] was 1050 nM, the inhibition [2] was 40% and the inhibition [3] was “inactive”.
With `Cc1nc(CCc2ccccc2)c(C(=O)O)c(C(=O)O)c1O` the IC50 [10] was 645 nM, the IC50 [1] was 797 nM and the inhibition [3] was “inactive”.
In the case of `COc1ccc(CCc2nc(C)c(O)c(C(=O)O)c2C(=O)O)cc1`, the IC50 [10] is reported as 446 nM, the IC50 [1] is reported as 460 nM and the inhibition [3] is reported as “inactive”.
With `Cc1nc(NC(=O)c2cccc(Oc3ccccc3)c2)c(C(=O)O)c(C(=O)O)c1O` the IC50 [1] was 928 nM and the inhibition [3] was “inactive”.
